Measurements published in ChEMBL document CHEMBL1649212, “AI-2/LuxS is involved in increased biofilm formation by Streptococcus intermedius in the presence of antibiotics” (2009).
The source made the active and inactive calls. No cut-off for these calls is given here.

What was measured:
[1] = system: Streptococcus intermedius; experiment: Antimicrobial activity against Streptococcus intermedius NCTC 11324 assessed as biofilm formation at 0.05 to 0.10 ug/ml; format: functional, organism-based
Outline: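 Wild-type NCTC 11324 was grown overnight in TSB and inoculated into TSB with ampicillin (0.02 to 0.10 μg/ml), ciprofloxacin (0.10 to 0.28 μg/ml) or tetracycline (0.05 to 0.30 μg/ml), added at time zero. Wells held plastic coverslips and were incubated 12 h at 37°C in 5% CO2 aerobic air. Biofilm was measured as described previously. Experiments were done three times in three parallels.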

[2] = system: Streptococcus intermedius; experiment: Antimicrobial activity against Streptococcus intermedius SI006 planktonic cells harboring luxS mutant gene assessed as bacterial count at 0.12 ug/ml (Rvb =757.5 +/- 80.14 10^8 CFU/ml); format: functional
[3] = system: Streptococcus intermedius; experiment: Antimicrobial activity against Streptococcus intermedius SI006 biofilm harboring luxS mutant gene assessed as biofilm bacterial count at 0.07 ug/ml (Rvb =310.8 +/- 17.10 10^5 CFU/ml); format: functional
[4] = system: Streptococcus intermedius; experiment: Antimicrobial activity against Streptococcus intermedius NCTC 11324 planktonic cells assessed as bacterial count at 0.08 ug/ml (Rvb =791.7 +/- 44.10 10^8 CFU/ml); format: functional
Outline: (§1)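 Planktonic wild-type cells were inoculated at ≈4 × 10^5 CFU/ml in TSB in ultra-low-binding plates. Media were without or with ampicillin (0.02 to 0.14 μg/ml), ciprofloxacin (0.10 to 0.35 μg/ml) or tetracycline (0.03 to 0.20 μg/ml). After 12 h at 37°C in 5% CO2 aerobic air, CFU were counted, run in parallel with the BacTiter-Glo ATP assay. Experiments were done three times in two parallels.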

[5] = system: Streptococcus intermedius; experiment: Antimicrobial activity against Streptococcus intermedius SI006 planktonic cells harboring luxS mutant gene assessed as bacterial count at 0.08 ug/ml in presence of 0.8 nM autoinducer 4,5-dihydroxy-2,3-pentanedione (Rvb =790.8 +/- 90.09 10^8 CFU/ml); format: functional
[6] = system: Streptococcus intermedius; experiment: Antimicrobial activity against Streptococcus intermedius NCTC 11324 biofilm assessed as biofilm bacterial count at 0.10 ug/ml (Rvb =402.9 +/- 26.88 10^5 CFU/ml); format: functional
[7] = system: Streptococcus intermedius; experiment: Antimicrobial activity against Streptococcus intermedius NCTC 11324 assessed as growth inhibition at 0.7 ug/ml; format: functional
Outline: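 Broth microdilution MIC in ultra-low-binding 96-well plates, inoculum ≈4 × 10^5. Growth was read at 595 nm, and the MIC was taken as the lowest antibiotic concentration inhibiting growth.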

[8] = system: Streptococcus intermedius; experiment: Antimicrobial activity against Streptococcus intermedius SI006 biofilm harboring luxS mutant gene assessed as biofilm bacterial count at 0.07 ug/ml in presence of 0.8 nM autoinducer 4,5-dihydroxy-2,3-pentanedione (Rvb =413.7 +/- 24.47 10^5 CFU/ml); format: functional
[9] = system: Streptococcus intermedius; experiment: Antimicrobial activity against Streptococcus intermedius SI006 biofilm harboring luxS mutant gene assessed as biofilm bacterial count at 0.05 ug/ml in presence of 0.8 nM autoinducer 4,5-dihydroxy-2,3-pentanedione (Rvb =413.7 +/- 24.47 10^5 CFU/ml); format: functional
[10] = system: Streptococcus intermedius; experiment: Antimicrobial activity against Streptococcus intermedius SI006 planktonic cells harboring luxS mutant gene assessed as bacterial count at 0.10 ug/ml in presence of 0.8 nM autoinducer 4,5-dihydroxy-2,3-pentanedione (Rvb =790.8 +/- 90.09 10^8 CFU/ml); format: functional
[11] = system: Streptococcus intermedius; experiment: Antimicrobial activity against Streptococcus intermedius SI006 planktonic cells harboring luxS mutant gene assessed as bacterial count at 0.12 ug/ml in presence of 0.8 nM autoinducer 4,5-dihydroxy-2,3-pentanedione (Rvb =790.8 +/- 90.09 10^8 CFU/ml); format: functional
[12] = system: Streptococcus intermedius; experiment: Antimicrobial activity against Streptococcus intermedius NCTC 11324 biofilm assessed as biofilm bacterial count at 0.07 ug/ml (Rvb =402.9 +/- 26.88 10^5 CFU/ml); format: functional
[13] = system: Streptococcus intermedius; experiment: Antimicrobial activity against Streptococcus intermedius NCTC 11324 planktonic cells assessed as bacterial count at 0.12 ug/ml (Rvb =791.7 +/- 44.10 10^8 CFU/ml); format: functional; outline: as §1
[14] = system: Streptococcus intermedius; experiment: Antimicrobial activity against Streptococcus intermedius SI006 planktonic cells harboring luxS mutant gene assessed as bacterial count at 0.08 ug/ml (Rvb =757.5 +/- 80.14 10^8 CFU/ml); format: functional
[15] = system: Streptococcus intermedius; experiment: Antimicrobial activity against Streptococcus intermedius SI006 planktonic cells harboring luxS mutant gene assessed as bacterial count at 0.15 ug/ml in presence of 0.8 nM autoinducer 4,5-dihydroxy-2,3-pentanedione (Rvb =790.8 +/- 90.09 10^8 CFU/ml); format: functional
[16] = system: Streptococcus intermedius; experiment: Antimicrobial activity against Streptococcus intermedius SI006 biofilm harboring luxS mutant gene assessed as biofilm bacterial count at 0.05 ug/ml (Rvb =310.8 +/- 17.10 10^5 CFU/ml); format: functional
[17] = system: Streptococcus intermedius; experiment: Antimicrobial activity against Streptococcus intermedius SI006 planktonic cells harboring luxS mutant gene assessed as bacterial count at 0.15 ug/ml (Rvb =757.5 +/- 80.14 10^8 CFU/ml); format: functional
[18] = system: Streptococcus intermedius; experiment: Antimicrobial activity against Streptococcus intermedius NCTC 11324 planktonic cells assessed as bacterial count at 0.15 ug/ml (Rvb =791.7 +/- 44.10 10^8 CFU/ml); format: functional; outline: as §1
[19] = system: Streptococcus intermedius; experiment: Antimicrobial activity against Streptococcus intermedius NCTC 11324 biofilm assessed as biofilm bacterial count at 0.05 ug/ml (Rvb =402.9 +/- 26.88 10^5 CFU/ml); format: functional
[20] = system: Streptococcus intermedius; experiment: Antimicrobial activity against Streptococcus intermedius SI006 planktonic cells harboring luxS mutant gene assessed as bacterial count at 0.10 ug/ml (Rvb =757.5 +/- 80.14 10^8 CFU/ml); format: functional
[21] = system: Streptococcus intermedius; experiment: Antimicrobial activity against Streptococcus intermedius SI006 biofilm harboring luxS mutant gene assessed as biofilm bacterial count at 0.10 ug/ml (Rvb =310.8 +/- 17.10 10^5 CFU/ml); format: functional
[22] = system: Streptococcus intermedius; experiment: Antimicrobial activity against Streptococcus intermedius SI006 biofilm harboring luxS mutant gene assessed as biofilm bacterial count at 0.10 ug/ml in presence of 0.8 nM autoinducer 4,5-dihydroxy-2,3-pentanedione (Rvb =413.7 +/- 24.47 10^5 CFU/ml); format: functional
[23] = system: Streptococcus intermedius; experiment: Antimicrobial activity against Streptococcus intermedius NCTC 11324 planktonic cells assessed as bacterial count at 0.10 ug/ml (Rvb =791.7 +/- 44.10 10^8 CFU/ml); format: functional; outline: as §1

In the case of `CN(C)[C@@H]1C(O)=C(C(N)=O)C(=O)[C@@]2(O)C(O)=C3C(=O)c4c(O)cccc4[C@@](C)(O)[C@H]3C[C@@H]12` [TETRACYCLINE], the Activity [1] is reported as “inactive”, the CFU [2] is reported as 3 ×10⁸ /ml and the CFU [3] is reported as 253.1 ×10⁵ /ml. The CFU [4] was 61.9 ×10⁸ /ml, the CFU [5] was 38.4 ×10⁸ /ml and the CFU [6] was 610.5 ×10⁵ /ml. For the same compound, the Activity [7] was 0.7 µg/mL, the CFU [8] was 253.1 ×10⁵ /ml and the CFU [9] was 333 ×10⁵ /ml. For the same compound, the CFU [10] was 25.2 ×10⁸ /ml, the CFU [11] was 16.3 ×10⁸ /ml and the CFU [12] was 637.1 ×10⁵ /ml. It also gave a CFU [13] of 32 ×10⁸ /ml, a CFU [14] of 11.2 ×10⁸ /ml and a CFU [15] of 10.1 ×10⁸ /ml. The CFU [16] was 333 ×10⁵ /ml, the CFU [17] was 2 ×10⁸ /ml and the CFU [18] was 24.2 ×10⁸ /ml. The CFU [19] was 779.2 ×10⁵ /ml, the CFU [20] was 5.7 ×10⁸ /ml and the CFU [21] was 108.8 ×10⁵ /ml. The CFU [22] was 486.2 ×10⁵ /ml and the CFU [23] was 44.5 ×10⁸ /ml.
